Measured values: ChEMBL document CHEMBL1121835, “Synthesis and anxiolytic activity of 6-(substituted-phenyl)-1,2,4-triazolo[4,3-b]pyridazines” (J Med Chem, 1981)
Calls of active or inactive are those of the source. The calls are words filed in the database; no cut-off is given here.

Columns and labels:
Rattus norvegicus [1] = organism: Rattus norvegicus; assay: Anxiolytic activity for protection against pentylenetetrazole-induced convulsions in experiment 2; format: functional
In short: (§1)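 Rats in groups of 10, food-deprived 24 h, given 4–6 graded doses of compound orally (or ip where noted). PTZ at 23 mg/kg was injected iv into the caudal vein 60 min later. Protection meant no clonic seizure lasting at least 5 s. The number protected was counted and the ED50 estimated.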

[2] = molecular target: T1, GABA-A receptor; anion channel (Rattus norvegicus) (UniProt O09028+P15431+P18506+P18508+P19969+P20236+P23574+P23576+P28471+P28473+P30191+P62813+P63079+P63138+Q91ZM7+Q9ES14); assay: In vitro percent inhibition of [3H]diazepam binding to rat GABA-A benzodiazepine receptor at 1 uM; format: protein-complex assay
[3] = molecular target: GABA-A receptor; anion channel; assay: In vitro for inhibition of [3H]diazepam towards Benzodiazepine receptor from rat; format: protein-complex assay
In short: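 Rat frontal cortex homogenized in ice-cold 0.32 M sucrose; crude P2 synaptosomal fraction resuspended in 50 mM Tris-HCl pH 7.4. IC50 read graphically from % inhibition vs log concentration plots.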

[4] = molecular target: T1, GABA-A receptor; anion channel (Rattus norvegicus); assay: In vitro inhibition of [3H]diazepam binding towards Benzodiazepine receptor at 1 uM; format: protein-complex assay
Rattus norvegicus [5] = organism: Rattus norvegicus; assay: Anxiolytic activity for protection against pentylenetetrazole-induced convulsions in experiment 1; format: functional; in short: as §1
Rattus norvegicus [6] = assay: Hypotensive activity evaluated as mean arterial blood pressure (MABP) in saline-loaded spontaneously hypertensive rats dosed (per oral) at 25 mg/kg; format: functional
In short: (§2)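 Male Okamoto SH rats, about 300 g, gavaged with compound suspended in 2% boiled starch, with 0.9% NaCl loading at 25 mL/kg, at 0 h. An identical dose without saline followed at 24 h. Mean arterial pressure was taken by iliac artery puncture under local lidocaine at 28 h. Values are from one to three rats.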

Rattus norvegicus [7] = assay: Hypotensive activity in saline-loaded spontaneously hypertensive rats following 100 mg/kg p.o. administration.; format: functional; set-up: unit not given beside the values; conditions: route oral; in short: as §2
Rattus norvegicus [8] = organism: Rattus norvegicus; assay: Compound was evaluated for anxiolytic activity for protection against pentylenetetrazole-induced convulsions in experiment 2; format: functional; in short: as §1
Rattus norvegicus [9] = assay: In vivo protection against pentylenetetrazole-induced convulsions in the rat.; format: functional; in short: as §1
Rattus norvegicus [10] = assay: Compound was evaluated for anxiolytic activity for protection against pentylenetetrazole-induced convulsions; No activity at 50 mg/Kg; format: functional, organism-based; in short: as §1
Rattus norvegicus [11] = organism: Rattus norvegicus; assay: Anxiolytic activity for protection against pentylenetetrazole-induced convulsions.; format: functional, organism-based; in short: as §1
Rattus norvegicus [12] = assay: Compound was evaluated for anxiolytic activity for protection against pentylenetetrazole-induced convulsions; no activity at 50 mg/kg; format: functional, organism-based; set-up: dose 50 mg/kg; in short: as §1
Rattus norvegicus [13] = assay: Compound was evaluated for anxiolytic activity for protection against pentylenetetrazole-induced convulsions administered intraperitoneally; format: functional; conditions: ip; in short: as §1
Rattus norvegicus [14] = assay: Compound was evaluated for anxiolytic activity for protection against pentylenetetrazole-induced convulsions administered orally; No activity at 50 mg/Kg; format: functional, organism-based; in short: as §1
Rattus norvegicus [15] = assay: Hypotensive activity evaluated as mean arterial blood pressure (MABP) in saline-loaded spontaneously hypertensive rats dosed (per oral) at 50 mg/kg; format: functional; in short: as §2
Rattus norvegicus [16] = assay: Hypotensive activity evaluated as mean arterial blood pressure (MABP) in saline-loaded spontaneously hypertensive rats dosed (per oral) at 100 mg/kg; Toxic at 100 mg/Kg; format: functional, organism-based; in short: as §2
Rattus norvegicus [17] = organism: Rattus norvegicus; assay: Average reduction in blood pressure over control (4 rats) at 2 hr in spontaneous hypertensive rats; format: functional
In short: (§3)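 Conscious cannulated male Okamoto SH rats, 300–350 g, dosed po with vehicle (2% boiled starch) or compound at 1, 5, 10 and 25 mg/kg. A second po dose was given 20 h later, and pressure was recorded continuously for 4 h. The value is the mean reduction against controls at 2 and 4 h, n = 4.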

Rattus norvegicus [18] = organism: Rattus norvegicus; assay: Average reduction in blood pressure over control (4 rats) at 4 hr in spontaneous hypertensive rats; format: functional; in short: as §3
[19] = Rattus norvegicus, read-out: ED50

For Cc1nnc2ccc(-c3cccc(Cl)c3)nn12, the ED50 (Rattus norvegicus [1]) was 4.8 mg/kg, the inhibition [2] was 61% and the IC50 [3] was 709 nM. For the same molecule, the inhibition [4] was 60% and the ED50 (Rattus norvegicus [5]; [19]) was 8 mg/kg.
For c1ccc(-c2ccc3nncn3n2)cc1, the ED50 (Rattus norvegicus [1]) was 4.8 mg/kg, the inhibition [4] was 23% and the ED50 (Rattus norvegicus [5]; [19]) was 9 mg/kg.
With Cl.NNc1nncc2ccccc12 [HYDRALAZINE HYDROCHLORIDE] the MABP (Rattus norvegicus [6]) was 82.
FC(F)(F)c1cccc(-c2ccc3nncn3n2)c1 was tested, and the MABP (Rattus norvegicus [7]) was 90, the MABP (Rattus norvegicus [6]) was 117 and the IC50 [3] was 905 nM. For the same molecule, the ED50 (Rattus norvegicus [8]) was 2.5 mg/kg, the inhibition [4] was 55% and the ED50 (Rattus norvegicus [5]; [19]) was 4.5 mg/kg.
Cc1cc2nncn2nc1-c1cccc(C(F)(F)F)c1 showed an ED50 (Rattus norvegicus [9]) of 12.9 mg/kg and an inhibition [4] of 21%.
For Cc1nnc2ccc(-c3ccc(Cl)cc3)nn12, the ED50 (Rattus norvegicus [1]) was 10 mg/kg, the inhibition [4] was 28% and the ED50 (Rattus norvegicus [5]; [19]) was 9.9 mg/kg.
Molecule Clc1cccc(-c2ccc3nncn3n2)c1 has an ED50 (Rattus norvegicus [9]) of 8.2 mg/kg, an IC50 [3] of 2250 nM and an inhibition [4] of 30%.
In the case of CCc1nnc2ccc(-c3cccc(C(F)(F)F)c3)nn12, the ED50 (Rattus norvegicus [9]) is reported as 24 mg/kg, the IC50 [3] is reported as 280 nM and the inhibition [4] is reported as 73%.
For Cc1cc(-c2cccc(C(F)(F)F)c2)nn2c(C)nnc12, the ED50 (Rattus norvegicus [10]) was “inactive” and the inhibition [4] was less than 10%.
Cc1nnc2ccc(-c3ccc(F)cc3)nn12 showed an inhibition [2] of 64%, an IC50 [3] of 589 nM and an inhibition [4] of 65%. The ED50 (Rattus norvegicus [5]) was 2 mg/kg and the ED50 (Rattus norvegicus [5]; [19]) was 3.4 mg/kg.
With Cc1cc(-c2ccc(F)cc2)nn2c(C)nnc12 the MABP (Rattus norvegicus [7]) was 126, the inhibition [4] was less than 10% and the ED50 (Rattus norvegicus [11]) was “inactive”.
With Cc1cc2nncn2nc1-c1cccc(F)c1 the MABP (Rattus norvegicus [7]) was 142 and the ED50 (Rattus norvegicus [11]) was “inactive”.
Cc1nnc2ccc(-c3cccc([N+](=O)[O-])c3)nn12 showed an ED50 (Rattus norvegicus [9]) of 11.6 mg/kg and an inhibition [4] of 53%.
In the case of Cc1nnc2ccc(-c3ccccc3)nn12, the ED50 (Rattus norvegicus [1]) is reported as 2.9 mg/kg, the IC50 [3] is reported as 633 nM and the inhibition [4] is reported as 55%. It also gave an ED50 (Rattus norvegicus [5]; [19]) of 2.3 mg/kg.
With Fc1cccc(-c2ccc3nncn3n2)c1 the ED50 (Rattus norvegicus [9]) was 5.5 mg/kg.
Work on Cc1nnc2ccc(-c3cccc(F)c3)nn12 yielded an ED50 (Rattus norvegicus [9]) of 3.1 mg/kg, an inhibition [2] of 43% and an IC50 [3] of 1200 nM. The inhibition [4] was 47%.
CC(=O)Nc1cccc(-c2ccc3nnc(C)n3n2)c1 was tested, and the EC50 (Rattus norvegicus [12]) was “Not Active”, the IC50 [3] was 633 nM and the inhibition [4] was 56%.
COc1cccc(-c2ccc3nncn3n2)c1 was tested, and the inhibition [2] was 29%, the inhibition [4] was 34% and the ED50 (Rattus norvegicus [13]) was 50 mg/kg.
With Cc1nnc2ccc(-c3ccc(C(F)(F)F)cc3)nn12 the MABP (Rattus norvegicus [6]) was 157, the ED50 (Rattus norvegicus [14]) was “inactive” and the MABP (Rattus norvegicus [15]) was 123. The inhibition [4] was 17%, the MABP (Rattus norvegicus [16]) was “Toxic” and the ED50 (Rattus norvegicus [13]) was 15 mg/kg.
For Clc1ccc(-c2ccc3nncn3n2)cc1, the MABP (Rattus norvegicus [7]) was 110, the BP (Rattus norvegicus [17]) was -15 mmHg and the ED50 (Rattus norvegicus [1]) was 9.8 mg/kg. It also gave an MABP (Rattus norvegicus [6]) of 136, an inhibition [4] of less than 10% and an ED50 (Rattus norvegicus [5]; [19]) of 5.3 mg/kg. The BP (Rattus norvegicus [18]) was -17 mmHg.
Molecule Clc1ccccc1-c1ccc2nncn2n1 has an ED50 (Rattus norvegicus [9]) of 18 mg/kg and an MABP (Rattus norvegicus [7]) of 127.
Work on CCCC(C)(COC(N)=O)COC(N)=O yielded an inhibition [4] of 1.8%.
COCc1nnc2ccc(-c3ccccc3)nn12 was tested, and the ED50 (Rattus norvegicus [1]) was 6.4 mg/kg, the inhibition [4] was less than 10% and the ED50 (Rattus norvegicus [5]; [19]) was 9.5 mg/kg.
For Cc1cc2nnc(C)n2nc1-c1ccc(F)cc1, the inhibition [4] was less than 10% and the ED50 (Rattus norvegicus [11]) was “inactive”.
Cl.Clc1cccc(Cl)c1NC1=NCCN1 [CLONIDINE HYDROCHLORIDE] was tested, and the MABP (Rattus norvegicus [7]) was 102.
c1ccc(Cc2nnc3ccc(-c4ccccc4)nn23)cc1 was tested, and the ED50 (Rattus norvegicus [11]) was “inactive”.
With Cc1cc2nnc(C)n2nc1-c1cccc(F)c1 the inhibition [4] was less than 10% and the ED50 (Rattus norvegicus [11]) was “inactive”.
Cc1cc2nncn2nc1-c1cccc(C#N)c1 was tested, and the ED50 (Rattus norvegicus [9]) was 34 mg/kg, the MABP (Rattus norvegicus [7]) was 88 and the MABP (Rattus norvegicus [6]) was 135.
For Cc1cccc(-c2ccc3nnc(C(F)(F)F)n3n2)c1, the ED50 (Rattus norvegicus [10]) was “inactive”.
Nc1cccc(-c2ccc3nncn3n2)c1 showed an ED50 (Rattus norvegicus [1]) of 16.6 mg/kg, an inhibition [4] of 32% and an ED50 (Rattus norvegicus [5]; [19]) of 15 mg/kg.
With Fc1ccccc1-c1ccc2nncn2n1 the ED50 (Rattus norvegicus [9]) was 17 mg/kg, the MABP (Rattus norvegicus [7]) was 112 and the inhibition [4] was 16%.
